{
  "source": "ChEMBL document CHEMBL4138139",
  "about": "“Discovery of VU6005649, a CNS Penetrant mGlu7/8 Receptor PAM Derived from a Series of Pyrazolo[1,5-a]pyrimidines” (ACS Med Chem Lett, 2017)",
  "key": {"[1]": {"species": "Homo sapiens", "experiment": "Displacement of [125I] epibatidine from human nAChR expressed in IMR32 cell membranes at 10 uM after 60 mins by scintillation counting method relative to control", "how_it_was_run": "(§1)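 Single-concentration screen at 10 μM in an outsourced profiling panel of 68 GPCRs, ion channels and transporters. Activity read out as percent inhibition of specific radioligand binding.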"}, "[2]": {"molecular_target": "Metabotropic glutamate receptor 6 (Homo sapiens, UniProt O15303)", "sequence (O15303 whole entry)": "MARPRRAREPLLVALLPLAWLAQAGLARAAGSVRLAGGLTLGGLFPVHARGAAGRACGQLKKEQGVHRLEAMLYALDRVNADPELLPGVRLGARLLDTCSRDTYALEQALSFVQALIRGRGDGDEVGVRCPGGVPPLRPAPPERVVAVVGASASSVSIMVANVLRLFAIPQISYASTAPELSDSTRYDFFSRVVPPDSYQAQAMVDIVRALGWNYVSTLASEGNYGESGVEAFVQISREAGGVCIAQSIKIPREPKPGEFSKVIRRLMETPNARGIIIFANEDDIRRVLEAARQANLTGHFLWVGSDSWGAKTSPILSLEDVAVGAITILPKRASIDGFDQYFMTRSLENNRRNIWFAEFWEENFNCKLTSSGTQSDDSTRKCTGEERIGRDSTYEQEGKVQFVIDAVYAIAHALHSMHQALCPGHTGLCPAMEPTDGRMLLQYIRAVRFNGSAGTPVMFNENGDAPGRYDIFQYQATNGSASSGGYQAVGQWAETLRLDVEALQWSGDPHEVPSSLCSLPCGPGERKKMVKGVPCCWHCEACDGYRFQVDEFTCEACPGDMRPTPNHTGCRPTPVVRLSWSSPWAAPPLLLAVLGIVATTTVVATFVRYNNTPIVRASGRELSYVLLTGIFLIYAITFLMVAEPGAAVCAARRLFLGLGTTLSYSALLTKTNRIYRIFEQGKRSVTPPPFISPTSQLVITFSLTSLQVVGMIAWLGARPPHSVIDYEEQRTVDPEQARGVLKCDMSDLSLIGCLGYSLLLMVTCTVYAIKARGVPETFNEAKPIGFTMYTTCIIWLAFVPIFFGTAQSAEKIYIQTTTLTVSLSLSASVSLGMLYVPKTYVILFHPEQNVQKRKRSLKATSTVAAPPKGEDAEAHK", "experiment": "Positive allosteric modulation of human mGlu6 receptor expressed in HEK cells assessed as increase in glutamate-induced calcium flux incubated for 142 secs followed by glutamate addition measured after 120 secs by Fluo4-AM dye based fluorescence assay", "assay_type": "functional, cell-based"}, "[3]": {"molecular_target": "Histamine H1 receptor (Homo sapiens) (UniProt P35367)", "experiment": "Displacement of [3H] pyrilamine from recombinant human H1 receptor expressed in CHOK1 cell membranes at 10 uM after 180 mins by scintillation counting method relative to control", "how_it_was_run": "(§2)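 Single-concentration screen at 10 μM within a commercial lead-profiling panel of 68 GPCRs, ion channels and transporters. Activity read as percent inhibition of specific radioligand binding to each target.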"}, "[4]": {"molecular_target": "Prostaglandin E2 receptor EP4 subtype (Homo sapiens) (UniProt P35408)", "experiment": "Displacement of [3H] prostaglandin E2 from recombinant human EP4 receptor expressed in rat Chem1 cell membranes at 10 uM measured after 120 mins by scintillation counting method relative to control", "how_it_was_run": "as §1"}, "[5]": {"experiment": "Brain to plasma partition coefficient, Kp of the compound in C57BL/6 mouse at 10 mg/kg, ip measured after 360 mins by LC-MS/MS analysis", "assay_type": "ADME, organism-based", "settings": "brain and plasma", "how_it_was_run": "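Mice given 10 mg/kg IP; time course out to 6 h with nonserial sampling of plasma and brain at each time point; Kp from brain/plasma levels.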"}, "[6]": {"molecular_target": "Cytochrome P450 2C9 (Homo sapiens, UniProt P11712)", "sequence (P11712 whole entry)": "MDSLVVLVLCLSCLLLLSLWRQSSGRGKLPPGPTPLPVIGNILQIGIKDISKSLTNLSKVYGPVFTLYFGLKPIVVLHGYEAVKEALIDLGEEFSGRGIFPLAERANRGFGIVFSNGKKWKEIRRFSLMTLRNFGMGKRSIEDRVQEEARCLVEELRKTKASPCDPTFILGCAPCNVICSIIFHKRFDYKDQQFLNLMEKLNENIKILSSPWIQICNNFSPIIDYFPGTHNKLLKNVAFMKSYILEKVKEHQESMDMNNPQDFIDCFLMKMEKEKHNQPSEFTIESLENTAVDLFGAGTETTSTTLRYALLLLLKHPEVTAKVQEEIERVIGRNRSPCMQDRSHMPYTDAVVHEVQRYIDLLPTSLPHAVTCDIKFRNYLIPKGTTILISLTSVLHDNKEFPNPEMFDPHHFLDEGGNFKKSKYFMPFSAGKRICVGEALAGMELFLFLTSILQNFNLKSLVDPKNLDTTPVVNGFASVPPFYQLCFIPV", "experiment": "Inhibition of CYP2C9 in human liver microsomes using diclofenac as substrate preincubated for 15 mins followed by NADPH addition measured after 8 mins by LC-MS/MS analysis", "assay_type": "ADME"}, "[7]": {"molecular_target": "Epidermal growth factor receptor (Homo sapiens) (UniProt P00533)", "sequence (P00533 whole entry)": "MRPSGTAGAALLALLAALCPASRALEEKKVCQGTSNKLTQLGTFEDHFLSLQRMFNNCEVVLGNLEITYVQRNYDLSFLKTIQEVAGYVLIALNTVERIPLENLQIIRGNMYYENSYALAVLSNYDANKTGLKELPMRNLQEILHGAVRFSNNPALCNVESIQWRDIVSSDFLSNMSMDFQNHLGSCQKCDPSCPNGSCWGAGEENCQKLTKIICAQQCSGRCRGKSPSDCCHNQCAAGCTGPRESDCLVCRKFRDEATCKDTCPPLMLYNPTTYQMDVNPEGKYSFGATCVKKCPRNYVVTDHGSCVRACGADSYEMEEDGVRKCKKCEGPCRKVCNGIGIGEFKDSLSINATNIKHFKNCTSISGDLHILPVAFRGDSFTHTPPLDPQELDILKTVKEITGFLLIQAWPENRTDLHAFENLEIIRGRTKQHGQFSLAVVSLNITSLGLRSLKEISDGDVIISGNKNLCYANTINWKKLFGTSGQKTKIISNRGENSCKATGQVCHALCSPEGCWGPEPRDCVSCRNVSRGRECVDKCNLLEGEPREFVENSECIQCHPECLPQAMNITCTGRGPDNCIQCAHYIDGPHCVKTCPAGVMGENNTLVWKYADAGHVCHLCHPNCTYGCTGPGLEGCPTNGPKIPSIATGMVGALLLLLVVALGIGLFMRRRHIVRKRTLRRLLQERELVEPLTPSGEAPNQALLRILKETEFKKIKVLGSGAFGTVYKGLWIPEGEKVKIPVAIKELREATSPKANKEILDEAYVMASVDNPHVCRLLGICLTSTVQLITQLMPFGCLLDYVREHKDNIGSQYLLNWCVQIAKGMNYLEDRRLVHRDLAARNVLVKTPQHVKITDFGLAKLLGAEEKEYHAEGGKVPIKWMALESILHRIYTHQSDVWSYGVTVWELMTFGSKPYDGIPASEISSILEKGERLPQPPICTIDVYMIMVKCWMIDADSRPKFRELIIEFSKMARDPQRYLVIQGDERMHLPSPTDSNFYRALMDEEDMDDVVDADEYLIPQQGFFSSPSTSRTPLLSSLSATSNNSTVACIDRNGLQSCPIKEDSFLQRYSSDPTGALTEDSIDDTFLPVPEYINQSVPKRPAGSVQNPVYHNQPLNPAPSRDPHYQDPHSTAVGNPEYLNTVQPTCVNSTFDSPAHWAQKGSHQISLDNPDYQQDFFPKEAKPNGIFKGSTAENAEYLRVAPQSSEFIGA", "experiment": "Displacement of [125I] EGF from EGFR in human A431 cells at 10 uM after 60 mins by scintillation counting method relative to control", "assay_type": "cell-based", "how_it_was_run": "as §1"}, "[8]": {"species": "Rattus norvegicus", "experiment": "Displacement of [3H]batrachotoxinin from sodium channel site 2 in Wistar rat brain membranes at 10 uM after 60 mins by scintillation counting method relative to control", "assay_type": "cell membranes", "settings": "Membrane", "how_it_was_run": "as §2"}, "[9]": {"species": "Rattus norvegicus", "experiment": "Displacement of [35S] ATP-alphaS from Wistar rat brain P2Y receptor at 10 uM measured after 60 mins by scintillation counting method relative to control", "how_it_was_run": "as §1"}, "[10]": {"species": "Rattus norvegicus", "experiment": "Displacement of [3H] Idazoxan from imidazoline I2 receptor in Wistar rat brain membranes at 10 uM after 30 mins by scintillation counting method relative to control", "assay_type": "cell membranes", "settings": "Membrane", "how_it_was_run": "as §1"}, "[11]": {"species": "Oryctolagus cuniculus", "experiment": "Inhibition of rabbit P2X receptor at 10 uM relative to control", "how_it_was_run": "as §2"}, "[12]": {"molecular_target": "Metabotropic glutamate receptor 1 (Rattus norvegicus, UniProt P23385)", "experiment": "Positive allosteric modulation of rat mGlu1 receptor expressed in HEK cells assessed as increase in glutamate-induced calcium flux incubated for 142 secs followed by glutamate addition measured after 120 secs by Fluo4-AM dye based fluorescence assay", "assay_type": "functional, cell-based"}, "[13]": {"molecular_target": "B2 bradykinin receptor (Homo sapiens) (UniProt P30411)", "sequence (P30411 whole entry)": "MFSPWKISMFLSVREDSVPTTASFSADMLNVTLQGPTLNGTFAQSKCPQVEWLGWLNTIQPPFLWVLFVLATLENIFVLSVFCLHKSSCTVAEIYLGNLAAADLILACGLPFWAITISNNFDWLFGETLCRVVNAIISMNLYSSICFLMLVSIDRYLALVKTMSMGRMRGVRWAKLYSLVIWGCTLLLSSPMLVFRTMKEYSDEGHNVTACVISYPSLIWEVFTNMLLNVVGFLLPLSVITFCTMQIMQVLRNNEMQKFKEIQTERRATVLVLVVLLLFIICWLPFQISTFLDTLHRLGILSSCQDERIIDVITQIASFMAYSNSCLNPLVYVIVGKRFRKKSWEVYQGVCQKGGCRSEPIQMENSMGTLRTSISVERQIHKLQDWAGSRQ", "experiment": "Displacement of [3H] bradykinin from recombinant human bradykinin B2 receptor expressed in rat Chem1 cell membranes at 10 uM measured after 60 mins by scintillation counting method relative to control", "how_it_was_run": "as §1"}, "[14]": {"molecular_target": "Interleukin-1 receptor type 1 (Mus musculus) (UniProt P13504)", "experiment": "Inhibition of mouse IL-1 receptor at 10 uM relative to control", "how_it_was_run": "as §2"}, "[15]": {"molecular_target": "Cannabinoid receptor 1 (Homo sapiens) (UniProt P21554)", "experiment": "Displacement of [3H] SR141716A from recombinant human CB1 receptor expressed in rat Chem1 cell membranes at 10 uM measured after 90 mins by scintillation counting method relative to control", "how_it_was_run": "as §1"}, "[16]": {"species": "Rattus norvegicus", "experiment": "Displacement of [125I] triiodothyronine from thyroid hormone receptor in Sprague-Dawley rat liver membranes at 10 uM after 18 hrs by scintillation counting method relative to control", "assay_type": "cell membranes", "settings": "Membrane", "how_it_was_run": "as §1"}, "[17]": {"molecular_target": "Mu-type opioid receptor (Homo sapiens) (UniProt P35372)", "sequence (P35372 whole entry)": "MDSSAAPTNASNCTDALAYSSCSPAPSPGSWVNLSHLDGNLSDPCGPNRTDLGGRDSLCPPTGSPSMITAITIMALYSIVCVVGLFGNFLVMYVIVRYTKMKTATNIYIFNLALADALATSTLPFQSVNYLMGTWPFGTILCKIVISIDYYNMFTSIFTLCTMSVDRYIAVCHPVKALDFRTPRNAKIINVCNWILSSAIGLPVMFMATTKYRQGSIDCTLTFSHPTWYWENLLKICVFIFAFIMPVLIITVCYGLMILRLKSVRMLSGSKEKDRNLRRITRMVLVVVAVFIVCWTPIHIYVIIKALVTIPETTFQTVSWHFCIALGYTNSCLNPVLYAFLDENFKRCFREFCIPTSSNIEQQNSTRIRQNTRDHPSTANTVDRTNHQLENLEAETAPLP", "experiment": "Displacement of [3H] diprenorphine from recombinant human mu opioid receptor expressed in CHOK1 cell membranes at 10 uM after 60 mins by scintillation counting method relative to control", "how_it_was_run": "as §1"}, "[18]": {"molecular_target": "D(2) dopamine receptor (Homo sapiens) (UniProt P14416)", "experiment": "Displacement of [3H] spiperone from recombinant human D2S receptor expressed in CHO cell membranes at 10 uM after 120 mins by scintillation counting method relative to control", "how_it_was_run": "as §2"}, "[19]": {"molecular_target": "Glutamate NMDA receptor (Rattus norvegicus) (UniProt P35439+Q00959+Q00960+Q00961+Q62645+Q8VHN2+Q9R1M7)", "experiment": "Displacement of [3H] CGP-39653 from NMDA in Wistar rat cerebral cortical membranes at 10 uM measured after 20 mins by scintillation counting method relative to control", "how_it_was_run": "as §1"}, "[20]": {"molecular_target": "Sodium-dependent noradrenaline transporter (Homo sapiens) (UniProt P23975)", "experiment": "Displacement of [125I] RTI-55 from full length human recombinant NET expressed in MDCK cell membranes at 10 uM after 180 mins by scintillation counting method relative to control", "how_it_was_run": "as §1"}, "[21]": {"molecular_target": "hERG (KCNH2) (Homo sapiens, UniProt Q12809)", "experiment": "Displacement of [3H] astemizole from full length human recombinant ERG receptor expressed in HEK293 cell membranes at 10 uM after 60 mins by scintillation counting method relative to control", "settings": "HEK293 cell membranes that express recombinant human ERG, probe [3H] astemizole"}, "[22]": {"molecular_target": "D(1A) dopamine receptor (Homo sapiens) (UniProt P21728)", "experiment": "Displacement of [3H] SCH-23390 from recombinant human D1 receptor expressed in CHO cell membranes at 10 uM after 120 mins by scintillation counting method relative to control", "how_it_was_run": "as §1"}, "[23]": {"molecular_target": "Adenosine receptor A1 (Homo sapiens) (UniProt P30542)", "sequence (P30542 whole entry)": "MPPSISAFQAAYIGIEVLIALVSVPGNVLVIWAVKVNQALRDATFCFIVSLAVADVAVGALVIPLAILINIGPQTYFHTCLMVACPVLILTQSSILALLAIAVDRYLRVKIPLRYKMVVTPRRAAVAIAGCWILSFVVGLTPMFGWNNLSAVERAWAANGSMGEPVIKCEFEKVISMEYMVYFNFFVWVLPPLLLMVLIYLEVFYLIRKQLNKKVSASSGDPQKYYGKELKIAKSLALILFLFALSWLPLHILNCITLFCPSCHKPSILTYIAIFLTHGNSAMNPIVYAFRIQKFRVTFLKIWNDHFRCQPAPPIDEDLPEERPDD", "experiment": "Displacement of [3H] DPCPX from full length human recombinant A1 receptor expressed in CHOK1 cell membranes at 10 uM after 90 mins by scintillation counting method relative to control", "how_it_was_run": "as §1"}, "[24]": {"molecular_target": "Sodium-dependent dopamine transporter (Homo sapiens) (UniProt Q01959)", "sequence (Q01959 whole entry)": "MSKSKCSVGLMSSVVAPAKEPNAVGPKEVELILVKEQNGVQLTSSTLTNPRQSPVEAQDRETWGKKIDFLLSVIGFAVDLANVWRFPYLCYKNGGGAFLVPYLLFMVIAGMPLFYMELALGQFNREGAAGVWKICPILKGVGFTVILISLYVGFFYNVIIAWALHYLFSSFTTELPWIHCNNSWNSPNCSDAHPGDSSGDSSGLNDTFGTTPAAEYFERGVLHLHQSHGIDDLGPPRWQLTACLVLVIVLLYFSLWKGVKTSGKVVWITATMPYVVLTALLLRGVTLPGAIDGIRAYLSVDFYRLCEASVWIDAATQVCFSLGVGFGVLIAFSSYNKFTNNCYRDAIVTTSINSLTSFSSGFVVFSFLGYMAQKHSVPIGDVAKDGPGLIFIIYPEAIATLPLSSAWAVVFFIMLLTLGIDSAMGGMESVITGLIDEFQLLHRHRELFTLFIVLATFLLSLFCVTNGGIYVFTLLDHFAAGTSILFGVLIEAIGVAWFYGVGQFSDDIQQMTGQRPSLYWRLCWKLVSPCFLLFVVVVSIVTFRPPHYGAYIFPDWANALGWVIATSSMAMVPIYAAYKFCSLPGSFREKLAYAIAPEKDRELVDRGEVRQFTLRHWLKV", "experiment": "Displacement of [125I] RTI-55 from full length human recombinant DAT expressed in CHO cell membranes at 10 uM after 180 mins by scintillation counting method relative to control", "how_it_was_run": "as §1"}, "[25]": {"species": "Rattus norvegicus", "experiment": "Displacement of [3H] GABA from GABA transporter in Wistar rat cerebral cortical membranes at 10 uM measured after 20 mins by scintillation counting method relative to control", "how_it_was_run": "as §1"}, "[26]": {"molecular_target": "Endothelin receptor type B (Homo sapiens) (UniProt P24530)", "sequence (P24530 whole entry)": "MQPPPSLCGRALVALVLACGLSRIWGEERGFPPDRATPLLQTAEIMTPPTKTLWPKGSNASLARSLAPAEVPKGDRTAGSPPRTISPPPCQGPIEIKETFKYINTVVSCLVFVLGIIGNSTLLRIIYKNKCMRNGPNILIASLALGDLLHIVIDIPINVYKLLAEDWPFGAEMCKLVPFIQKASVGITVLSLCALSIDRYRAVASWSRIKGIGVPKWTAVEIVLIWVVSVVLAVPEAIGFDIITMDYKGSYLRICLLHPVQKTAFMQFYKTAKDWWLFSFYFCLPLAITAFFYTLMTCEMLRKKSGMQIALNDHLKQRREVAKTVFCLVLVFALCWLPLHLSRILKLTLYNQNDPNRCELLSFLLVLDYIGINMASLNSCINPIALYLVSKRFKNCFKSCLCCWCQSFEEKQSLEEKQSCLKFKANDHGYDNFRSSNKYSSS", "experiment": "Displacement of [125I] endothelin-1 from recombinant human ETB receptor expressed in CHOK1 cell membranes at 10 uM after 120 mins by scintillation counting method relative to control", "how_it_was_run": "as §1"}, "[27]": {"molecular_target": "Neuropeptide Y receptor type 2 (Homo sapiens) (UniProt P49146)", "experiment": "Displacement of [125I] Peptide YY from Y2 receptor in human KAN-TS cell membrane at 10 uM after 120 mins by scintillation counting method relative to control", "assay_type": "cell membranes", "how_it_was_run": "as §1"}},
  "data": [
    {"smiles": "COc1ccc(-c2c(C)nn3c(C(F)(F)F)cc(C)nc23)c(F)c1F", "values": [
      {"measurement": "inhibition", "setting": "[1]", "result": "< 50", "unit": "%"},
      {"measurement": "EC50", "setting": "[2]", "result": "> 10", "unit": "µM"},
      {"measurement": "inhibition", "setting": "[3]", "result": "< 50", "unit": "%"},
      {"measurement": "inhibition", "setting": "[4]", "result": "< 50", "unit": "%"},
      {"measurement": "Kp at 6 h", "setting": "[5]", "result": 1.1},
      {"measurement": "IC50", "setting": "[6]", "result": 24.7, "unit": "µM"},
      {"measurement": "inhibition", "setting": "[7]", "result": "< 50", "unit": "%"},
      {"measurement": "inhibition", "setting": "[8]", "result": "< 50", "unit": "%"},
      {"measurement": "inhibition", "setting": "[9]", "result": "< 50", "unit": "%"},
      {"measurement": "inhibition", "setting": "[10]", "result": "< 50", "unit": "%"},
      {"measurement": "inhibition", "setting": "[11]", "result": "< 50", "unit": "%"},
      {"measurement": "EC50", "setting": "[12]", "result": "> 10", "unit": "µM"},
      {"measurement": "inhibition", "setting": "[13]", "result": "< 50", "unit": "%"},
      {"measurement": "inhibition", "setting": "[14]", "result": "< 50", "unit": "%"},
      {"measurement": "inhibition", "setting": "[15]", "result": "< 50", "unit": "%"},
      {"measurement": "inhibition", "setting": "[16]", "result": "< 50", "unit": "%"},
      {"measurement": "inhibition", "setting": "[17]", "result": "< 50", "unit": "%"},
      {"measurement": "inhibition", "setting": "[18]", "result": "< 50", "unit": "%"},
      {"measurement": "inhibition", "setting": "[19]", "result": "< 50", "unit": "%"},
      {"measurement": "inhibition", "setting": "[20]", "result": "< 50", "unit": "%"},
      {"measurement": "inhibition at 1 h, 10 µM", "setting": "[21]", "result": "< 50", "unit": "%"},
      {"measurement": "inhibition", "setting": "[22]", "result": "< 50", "unit": "%"},
      {"measurement": "inhibition", "setting": "[23]", "result": "< 50", "unit": "%"},
      {"measurement": "inhibition", "setting": "[24]", "result": "< 50", "unit": "%"},
      {"measurement": "inhibition", "setting": "[25]", "result": "< 50", "unit": "%"},
      {"measurement": "inhibition", "setting": "[26]", "result": "< 50", "unit": "%"},
      {"measurement": "inhibition", "setting": "[27]", "result": "< 50", "unit": "%"}
    ]}
  ]
}
